Assay results from ChEMBL document CHEMBL1148668, “The identification of pyrimidine-diazabicyclo[3.3.0]octane derivatives as 5-HT2C receptor agonists” (Bioorg Med Chem Lett, 2006).
Calls of active or inactive are those of the source. The calls are words filed in the database; no cut-off is given here.

Experiments:
[1] = molecular target: T1, 5-hydroxytryptamine receptor 2C (Homo sapiens, UniProt P28335); assay: Induction of 5HT2C receptor mediated increase in intracellular calcium concentration in HEK293 cells; assay type: functional, cell-based
T1 sequence (P28335 whole entry): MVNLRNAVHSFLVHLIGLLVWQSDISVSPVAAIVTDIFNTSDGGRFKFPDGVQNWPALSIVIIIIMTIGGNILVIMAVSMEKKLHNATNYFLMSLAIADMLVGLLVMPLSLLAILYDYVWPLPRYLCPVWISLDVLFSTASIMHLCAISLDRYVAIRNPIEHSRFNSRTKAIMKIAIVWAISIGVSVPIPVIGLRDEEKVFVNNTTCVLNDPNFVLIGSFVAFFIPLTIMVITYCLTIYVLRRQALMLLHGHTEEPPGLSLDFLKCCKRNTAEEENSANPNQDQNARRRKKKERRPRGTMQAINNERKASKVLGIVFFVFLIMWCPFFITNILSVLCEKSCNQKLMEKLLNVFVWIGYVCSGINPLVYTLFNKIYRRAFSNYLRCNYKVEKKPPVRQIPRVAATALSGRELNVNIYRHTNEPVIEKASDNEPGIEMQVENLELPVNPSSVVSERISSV
Method in brief: (§1)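 Recombinant cell lines stably expressed the respective 5-HT2 receptor subtype. Agonist-induced rises in intracellular calcium were read with a fluorescence-based assay.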

[2] = molecular target: 5-hydroxytryptamine receptor 2B (Homo sapiens, UniProt P41595); assay: Induction of 5HT2B receptor mediated increase in intracellular calcium concentration in CHO cells; assay type: functional, cell-based; method in brief: as §1
5-hydroxytryptamine receptor 2B, sequence (P41595 whole entry): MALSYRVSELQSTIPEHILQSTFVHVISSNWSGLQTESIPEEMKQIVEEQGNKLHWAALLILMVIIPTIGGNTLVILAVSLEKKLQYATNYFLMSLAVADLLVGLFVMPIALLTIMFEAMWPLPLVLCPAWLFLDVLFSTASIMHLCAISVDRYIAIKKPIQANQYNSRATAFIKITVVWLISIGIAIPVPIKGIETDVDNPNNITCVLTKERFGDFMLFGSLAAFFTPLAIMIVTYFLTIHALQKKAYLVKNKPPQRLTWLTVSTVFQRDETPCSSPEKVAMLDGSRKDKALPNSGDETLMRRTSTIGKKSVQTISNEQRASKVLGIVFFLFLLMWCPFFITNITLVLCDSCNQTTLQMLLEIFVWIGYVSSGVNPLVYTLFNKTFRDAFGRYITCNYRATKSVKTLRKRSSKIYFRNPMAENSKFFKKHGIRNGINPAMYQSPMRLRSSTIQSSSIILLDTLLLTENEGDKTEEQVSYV

[3] = molecular target: 5-hydroxytryptamine receptor 2A (Homo sapiens, UniProt P28223); assay: Induction of 5HT2A receptor mediated increase in intracellular calcium concentration in CHO cells; assay type: functional, cell-based; method in brief: as §1
5-hydroxytryptamine receptor 2A, sequence (P28223 whole entry): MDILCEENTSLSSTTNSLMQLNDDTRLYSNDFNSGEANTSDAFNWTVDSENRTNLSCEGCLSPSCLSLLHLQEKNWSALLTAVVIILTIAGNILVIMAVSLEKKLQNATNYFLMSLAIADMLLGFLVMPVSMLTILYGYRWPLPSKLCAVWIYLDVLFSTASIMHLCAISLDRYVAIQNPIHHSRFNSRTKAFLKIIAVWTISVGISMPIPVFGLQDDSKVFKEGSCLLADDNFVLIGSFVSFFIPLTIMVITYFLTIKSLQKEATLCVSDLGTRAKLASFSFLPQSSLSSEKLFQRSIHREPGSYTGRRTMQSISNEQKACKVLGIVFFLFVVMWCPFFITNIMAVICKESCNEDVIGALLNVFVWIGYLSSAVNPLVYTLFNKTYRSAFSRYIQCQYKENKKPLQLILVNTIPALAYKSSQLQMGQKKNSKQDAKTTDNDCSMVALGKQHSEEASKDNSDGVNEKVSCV

[4] = Half life in rat at 1.2 mg/kg, iv; assay type: ADME, organism-based; set-up: dose 1.2 mg/kg, route intravenous; conditions: in vivo
[5] = Brain to plasma AUC ratio in rat at 1.2 mg/kg, iv; assay type: ADME, organism-based; set-up: dose 1.2 mg/kg, route intravenous; conditions: brain and plasma, read-out: Ratio AUC
Method in brief: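 Brain exposure was taken from cortex tissue. The ratio is AUC in cortex divided by AUC in plasma, after a single intravenous dose in rat.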

[6] = Clearance in rat at 1.2 mg/kg, iv; assay type: ADME, organism-based; set-up: dose 1.2 mg/kg, route intravenous; conditions: in vivo
[7] = test system: Rattus norvegicus; assay: Reduction in food consumption in Sprague-Dawley rat at 20 mg/kg, ip after 4 hrs; assay type: functional, organism-based; set-up: dose 20 mg/kg
Method in brief: (§2)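 Male Sprague–Dawley rats, n = 10/group, were given vehicle, fenfluramine (positive control) or test compound intraperitoneally about 30 min before onset of the 12 h dark cycle. This was a 24 h acute feeding study, with food consumption recorded at 4 and 24 h.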

[8] = Oral bioavailability in rat at 10.6 mg/kg, po; assay type: ADME, organism-based; conditions: in vivo
[9] = test system: Rattus norvegicus; assay: Reduction in food consumption in ip dosed Sprague-Dawley rat; assay type: functional, organism-based; method in brief: as §2
[10] = test system: Rattus norvegicus; assay: Reduction in food consumption in Sprague-Dawley rat at 20 mg/kg, ip after 24 hrs; assay type: functional, organism-based; set-up: dose 20 mg/kg; method in brief: as §2

Compound	EC50 [1] [nM]	EC50 [2] [nM]	EC50 [3] [nM]	other results
FC(F)(F)c1ccnc(N2CC[C@@H]3CNC[C@@H]32)n1	519	–	–	–
Clc1ccc(Cl)c(-c2ccnc(N3C[C@@H]4CCN[C@@H]4C3)n2)c1	> 20000	–	–	–
Clc1cccc(N2CC[C@H]3CNC[C@H]32)c1	503	59	416	–
FC(F)(F)c1ccnc(N2C[C@@H]3CCN[C@@H]3C2)n1	> 20000	–	–	–
FC(F)(F)c1cccc(N2CC[C@H]3CNC[C@H]32)c1	103	65	168	–
C[C@@H]1C[C@H]2CNC[C@H]2N1c1nccc(C(F)(F)F)n1	57	48	25	–
Fc1ccc(F)c(-c2ccnc(N3C[C@@H]4CCN[C@@H]4C3)n2)c1	> 20000	–	–	–
FC(F)(F)c1ccnc(N2CC[C@H]3CNC[C@H]32)n1	23	62	116	half-life [4]: 1.1 h; Kp [5]: 14.5; clearance [6]: 6.71 mL/min/kg; Activity [7]: Active; bioavailability [8]: 6%; Activity [9]: Dose-dependent effect; Activity [10]: Active
Fc1ccc(F)c(-c2ccnc(N3CC[C@H]4CNC[C@H]43)n2)c1	> 1000	–	–	–
FC(F)(F)c1ccnc(N2CCC3CNCC32)n1 (racemic)	180	320	220	–
Fc1cccc(N2CC[C@H]3CNC[C@H]32)c1	319	108	1120	–
FC(F)(F)c1cccc([C@H]2CC[C@H]3CNC[C@H]32)c1	420	187	1080	–
Clc1ccc(Cl)c(-c2ccnc(N3CC[C@H]4CNC[C@H]43)n2)c1	> 1000	–	–	–
C[C@H]1C[C@H]2CNC[C@H]2N1c1nccc(C(F)(F)F)n1	22	151	40	–
